Here are results for eight compounds from PMC6796888 (ACS Omega, 2019).

≈ marks a conversion by molar mass, not a printed value.

The subject of assay [1] is S. typhimurium. Briefly: Synergistic assay with ciprofloxacin. The class given is cell-based, Salmonella typhimurium.
In assay [2] the test system is P. aeruginosa. The assay is described as follows: Synergistic assay with ciprofloxacin. The class given is cell-based. The settings on record: P. aeruginosa; 4l combined with CIP.
The subject of assay [3] is E. faecalis. The assay is described as follows: Synergistic assay with ciprofloxacin. The class given is cell-based, Enterococcus faecalis.
The test system of assay [4] is E. coli. The assay is described as follows: Synergistic assay with ciprofloxacin. The class given is cell-based, Escherichia coli. The settings on record: E. coli; 4l combined with CIP.
Assay [5] relates to S. pneumoniae. Briefly: Synergistic assay with ciprofloxacin. Type of assay: cell-based, Streptococcus pneumoniae.
Assay [6] concerns E. coli ATCC 25922. Briefly: In vitro screening, % growth inhibition at 250 μg/mL. The settings on record: Escherichia coli, ATCC25922, 24 h, read-out: % inhibition at 250 μg/mL. The class given is cell-based, Escherichia coli. A digest of the protocol: (§1)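 Test compounds dissolved in DMSO and diluted in test medium. Mid-log cultures diluted in nutrient broth to McFarland standard and treated with 250 μg/mL in 96-well plates, 37 °C, 160 rpm, 24 h. Growth read as OD at 580 nm; % inhibition calculated from absorbance against untreated growth. Run twice on different occasions.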

In assay [7] the test system is S. pneumoniae MTCC 655. Described as above. The class given is cell-based, Streptococcus pneumoniae. The settings on record: Streptococcus pneumoniae, MTCC655, 24 h, read-out: % inhibition at 250 μg/mL. The method in brief: as §1
The subject of assay [8] is E. faecalis MTCC 439. The description is as above. The class given is cell-based, Enterococcus faecalis. The settings on record: Enterococcus faecalis, MTCC439, 24 h, read-out: % inhibition at 250 μg/mL. The method in brief:
as §1

For assay [9], the system named is P. auroginosa MTCC 2453. Described as above. The class given is cell-based, Pseudomonas auroginosa. The settings on record: for inhibition at 250 µg/mL: Pseudomonas, MTCC2453, 24 h, read-out: % inhibition at 250 μg/mL. A digest of the protocol: as §1
Assay [10] concerns P. auroginosa MTCC 2453. Briefly: MIC by broth microdilution. The settings on record: Pseudomonas, MTCC2453. The class given is cell-based, Pseudomonas auroginosa. A general note: In broth dilution the organism is exposed to a series of concentrations in liquid medium.

For the compound `O=C(O)c1cn(C2CC2)c2cc(N3CCNCC3)c(F)cc2c1=O` [CIP, ciprofloxacin, reference compound], the MIC in combination in [1] (S. typhimurium, 4l combined with CIP) was determined as 0.25 µg/mL; in [2], 0.5 µg/mL; in assay [3] (E. faecalis, 4l combined with CIP), 0.0625 µg/mL; in [4] it was 0.125 µg/mL; in [5] (S. pneumoniae, 4l combined with CIP), 0.0625 µg/mL. Besides, the minimal inhibitory concentration (MIC) in assay [1] (Salmonella enterica, TYPHIMURIUM, read-out: MIC alone) came out at 0.25 µg/mL; in [3] (Enterococcus faecalis, read-out: MIC alone), 0.25 µg/mL; in assay [5] (Streptococcus pneumoniae, read-out: MIC alone), 0.25 µg/mL.

For `CNC1=C([N+](=O)[O-])C2(C(=O)Nc3ccccc32)C2=C(CC(C)(C)CC2=O)O1` (centres unmarked) [Compound 4a, 7,7-Dimethyl-2-(methylamino)-3-nitro-7,8-dihydrospiro[chromene-4,3′-indoline]-2′,5(6 H)-dione], the inhibition at 250 µg/mL came to 43.2% in [6], 29.7% in assay [7], 41.5% in assay [8] and 37.3% in assay [9].

On to `CNC1=C([N+](=O)[O-])C2(C(=O)Nc3ccc(Cl)cc32)C2=C(CC(C)(C)CC2=O)O1` (centres unmarked) [Compound 4b], for which the inhibition at 250 µg/mL in assay [6] stood at 43.2%; in [7], 21.3%; in assay [8], 31.9%; in [9], 18%.

Regarding `CNC1=C([N+](=O)[O-])C2(C(=O)Nc3ccc(Br)cc32)C2=C(CC(C)(C)CC2=O)O1` (centres unmarked) [Compound 4c], the inhibition at 250 µg/mL came out at 40.7% in assay [6], 21.5% in assay [7], 38.1% in assay [8] and 100% in assay [9]. The “% inhibition at 250 μg/mL” value in assay [9] (P. auroginosa MTCC 2453, 250 μg/mL, 24 h) is “complete growth inhibition”. This compound came in with a minimal inhibitory concentration (MIC) in assay [10] of 250 µg/mL (≈ 558 µM).

With `CNC1=C([N+](=O)[O-])C2(C(=O)Nc3ccc([N+](=O)[O-])cc32)C2=C(CC(C)(C)CC2=O)O1` (centres unmarked) [Compound 4d], the inhibition at 250 µg/mL is 36.1% in assay [6], 23.2% in assay [7], 30.4% in [8] and 52.5% in assay [9].

Take `CNC1=C([N+](=O)[O-])C2(C(=O)Nc3ccccc32)c2c(c3ccccc3oc2=O)O1` (centres unmarked) [Compound 4i]: the inhibition at 250 µg/mL in [6] was determined as 15.4%; in assay [7], 1.96%; in assay [8] it was 7.5%; in assay [9] it was 6.58%.

As for `CNC1=C([N+](=O)[O-])C2(C(=O)Nc3ccc(Cl)cc32)c2c(c3ccccc3oc2=O)O1` (centres unmarked) [Compound 4j], the inhibition at 250 µg/mL in [6] came to 45.8%; in assay [7], 27.8%; in [8], 27.2%; in assay [9] it was 23.1%.

Regarding `CNC1=C([N+](=O)[O-])C2(C(=O)Nc3ccc(Br)cc32)c2c(c3ccccc3oc2=O)O1` (centres unmarked) [Compound 4k], the inhibition at 250 µg/mL in assay [6] amounted to 32%; in assay [7] it was 19.7%; in assay [8], 18.1%; in assay [9] it was 4.61%.

The term MIC denotes the lowest concentration found to suppress growth.
